Reference: ChEMBL document CHEMBL1773006, “Enone- and chalcone-chloroquinoline hybrid analogues: in silico guided design, synthesis, antiplasmodial activity, in vitro metabolism, and mechanistic studies” (J Med Chem, 2011)
Values after ≈ are worked out from the molar mass of the structure shown.

Columns and labels:
[1] = Inhibition of Plasmodium falciparum falcipain 2 assessed as benzyloxycarbonyl-Phe-Leu-7-amino-4-methylcoumarin substrate hydrolysis after 30 mins by spectrofluorometry analysis
[2] = Ratio of compound IC50 to hematin IC50 for inhibition of beta-hematin formation
[3] = Solubility of the compound in phosphate buffer at pH 6.5; assay type: physicochemical
Plasmodium falciparum [4] = experiment: Antiplasmodial activity against chloroquine-sensitive Plasmodium falciparum D10 infected in erythrocytes assessed as inhibition of sorbitol-induced hemolysis after 15 mins; assay type: functional
Plasmodium falciparum [5] = experiment: Antiplasmodial activity against chloroquine-resistant Plasmodium falciparum W2 by FACS-based assay; assay type: functional, organism-based
Method in brief: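 W2 parasites kept in continuous culture in standard medium with 10% human serum, synchronized with 5% D-sorbitol at ring stage when needed. Parasite development read by FACS. Final DMSO at most 0.5%. IC50 in µM is the mean of two independent determinations, each run in duplicate.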

[6] = Partition coefficient, log D of the compound at pH 7.4 by HPLC analysis; assay type: physicochemical; conditions: octanol/water
Plasmodium falciparum [7] = experiment: Antiplasmodial activity against chloroquine-resistant Plasmodium falciparum Dd2 by FACS-based assay; assay type: functional, organism-based
[8] = Partition coefficient, log D of the compound at pH 3 by HPLC analysis; assay type: physicochemical; conditions: octanol/water
[9] = Solubility of the compound in 0.01 M hydrochloric acid at pH 2; assay type: physicochemical
Liver = experiment: (§1) Half life in mouse liver microsomes assessed as compound degradation at 1 uM by LC-MS analysis in presence of NADPH and UDPGA; assay type: ADME, Microsome; conditions: microsomes, 1 µM
Plasmodium falciparum [10] = experiment: Antiplasmodial activity against chloroquine-sensitive Plasmodium falciparum D10 by FACS-based assay; assay type: functional, organism-based
[11] = (§2) Half life in human liver microsomes assessed as compound degradation at 1 uM by LC-MS analysis in presence of NADPH and UDPGA; assay type: ADME, Microsome; conditions: liver microsomes
[12] = as §1; assay type: ADME, Microsome; conditions: liver microsomes
Liver microsomes = experiment: as §2; assay type: ADME, Microsome; conditions: microsomes, 1 µM
CHO = experiment: Cytotoxicity against CHO cells at 100 uM; assay type: cell-based, Cricetulus griseus; conditions: chinese hamster
[13] = phosphate buffer, read-out: solubility
[14] = 0.01 M hydrochloric acid, read-out: solubility

Structure (SMILES) | IC50 [1] [nM] | Ratio IC50 [2] | solubility [3, 13] [µg/mL] | inhibition (INH) (Plasmodium falciparum [4]) [%] | IC50 (Plasmodium falciparum [5]) [nM] | logD [6] | IC50 (Plasmodium falciparum [7]) [nM] | logD [8] | solubility ([9]; buffer) [µg/mL] | t1/2 (Liver) [min] | IC50 (Plasmodium falciparum [10]) [nM] | half-life at 1 µM [11] [min] | solubility ([3]; buffer) [µg/mL] | half-life at 1 µM [12] [min] | t1/2 (Liver microsomes) [min] | Activity (CHO) | solubility [9, 14] [µg/mL]
COc1cc(/C=C/C(C)=O)cc(CN2CCN(c3ccnc4cc(Cl)ccc34)CC2)c1O | > 50000 | 0.5 | 1.6 (≈ 3.54 µM) | 16.8 | 500 | 3.9 | 1700 | 0.9 | > 100 | 14 | 1000 | – | – | – | – | – | –
COc1ccc(C(=O)/C=C/c2ccc(OCCN3CCN(c4ccnc5cc(Cl)ccc45)CC3)c(OC)c2)c(OC)c1 | 11700 | 0.2 | – | – | 600 | 5.3 | 500 | 2.2 | > 100 | – | 1200 | 11.5 | < 1.6 | 9.8 | – | – | –
COc1cc(/C=C/C(C)=O)ccc1OCCN1CCN(c2ccnc3cc(Cl)ccc23)CC1 | > 50000 | 0.5 | 1.6 (≈ 3.43 µM) | – | 500 | 4.2 | 1000 | 1.2 | > 100 | – | 1200 | 9.8 | – | 5.6 | – | – | –
COc1ccc(C(=O)/C=C/c2ccc(O)c(OC)c2)c(OC)c1 | > 50000 | > 5 | – | 27.9 | > 10000 | – | 7300 | – | – | – | 5300 | – | – | – | – | – | –
CCN(CC)CCCC(C)Nc1ccnc2cc(Cl)ccc12 (stereo not given) [CHLOROQUINE] | – | – | – | – | – | – | – | – | – | – | – | – | – | – | > 250 | – | –
COc1cc(/C=C/C(C)=O)ccc1O [DEHYDROZINGERONE] | – | – | – | 21.1 | > 10000 | – | > 20000 | – | – | – | > 20000 | – | – | – | – | – | –
CC(=O)/C=C/c1ccc(O)c(CN2CCN(c3ccnc4cc(Cl)ccc34)CC2)c1 | 29900 | 0.5 | – | 11.6 | 700 | 4.2 | 3100 | 0.8 | > 100 | 15 | 1700 | – | < 1.6 | – | 7.5 | – | –
CC(=O)/C=C/c1ccc(O)cc1 | > 50000 | > 5 | – | – | – | – | – | – | – | – | – | – | – | – | – | – | –
COc1ccc(C(=O)/C=C/c2ccc(OCCNc3ccnc4cc(Cl)ccc34)c(OC)c2)c(OC)c1 | 22900 | 0.3 | 3.1 (≈ 5.97 µM) | – | 400 | 4.2 | 1100 | 2.8 | > 100 | 12.7 | 800 | – | – | – | 17.5 | – | –
COc1ccc(C(=O)/C=C/c2ccc(O)cc2)c(OC)c1 | > 50000 | 1.9 | – | – | – | – | – | – | – | – | – | – | – | – | – | – | –
OCCNc1ccnc2cc(Cl)ccc12 | > 50000 | 4.9 | – | 0.9 | 200 | – | 1000 | – | – | – | 2600 | – | – | – | – | – | –
COc1ccc(C(=O)/C=C/c2ccc(O)c(CN3CCN(c4ccnc5cc(Cl)ccc45)CC3)c2)c(OC)c1 | 10000 | 0.2 | – | – | 300 | 5.3 | 500 | 2 | > 100 | 45.4 | 600 | – | < 1.6 | – | 58.6 | Non-toxic | –
COc1cc(/C=C/C(C)=O)ccc1OCCNc1ccnc2cc(Cl)ccc12 | > 50000 | 0.6 | 6.3 (≈ 15.9 µM) | 12.3 | 100 | 3 | 1500 | 1.8 | – | 13.4 | 1000 | – | – | – | 10.5 | – | 50 (≈ 126 µM)
CC(C)C[C@H](NC(=O)[C@H]1O[C@@H]1C(=O)O)C(=O)NCCCCN=C(N)N [E-64] | 55 | – | – | – | – | – | – | – | – | – | – | – | – | – | – | – | –
Clc1ccc2c(N3CCNCC3)ccnc2c1 | > 50000 | – | – | 5.8 | 300 | – | 900 | – | – | – | 700 | – | – | – | – | – | –
COc1cc(/C=C/C(C)=O)ccc1OCc1cn(-c2ccnc3cc(Cl)ccc23)nn1 | – | – | 3.1 (≈ 7.13 µM) | – | – | 3.6 | – | 3.5 | – | – | – | 7.4 | – | 6.2 | – | – | 3.1 (≈ 7.13 µM)
OCCN1CCN(c2ccnc3cc(Cl)ccc23)CC1 | > 50000 | 3.9 | – | – | 1000 | – | 3800 | – | – | – | 5200 | – | – | – | – | – | –
COc1ccc(C(=O)/C=C/c2cc(CN3CCN(c4ccnc5cc(Cl)ccc45)CC3)c(O)c(OC)c2)c(OC)c1 | 9100 | 0.3 | – | 3.9 | 400 | 5 | 500 | 2.1 | > 100 | 11.8 | 500 | – | < 1.6 | – | 37 | Non-toxic | –
COc1ccc(C(=O)/C=C/c2ccc(OCc3cn(-c4ccnc5cc(Cl)ccc45)nn3)c(OC)c2)c(OC)c1 | 10800 | 1.6 | – | 15.4 | – | 4.3 | – | 4.3 | < 1.6 | 56.8 | – | – | < 1.6 | – | 51.1 | – | –
